Laboratory results published in ChEMBL document CHEMBL2331391, “Peroxisome proliferator-activated receptor-γ mediates the anti-inflammatory effect of 3-hydroxy-4-pyridinecarboxylic acid derivatives: synthesis and biological evaluation” (Eur J Med Chem, 2013).
Active and inactive are the calls of the source. The calls are words filed in the database; no cut-off is given here.

Assays:
Macrophage [1] = assay: Antiinflammatory activity in human macrophages assessed as inhibition of LPS-induced IL-8 release at 10 uM preincubated for 30 mins before LPS-challenge measured after 24 hrs post challenge by ELISA; assay type: functional, cell-based
Outline: (§1)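 Human blood PBMC-derived macrophages were used after 10 days of culture. Purity >95% (esterase, CD14, morphology). Cells were pretreated 30 min at 37 °C with compound, then given 100 ng/mL LPS (S. enteritidis) for 24 h. TNFα, IL-1β and IL-8 in conditioned medium were measured by ELISA. Working solutions were endotoxin-tested by LAL (<3 pg/mL).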

Macrophage [2] = assay: Antiinflammatory activity in human macrophages assessed as inhibition of LPS-induced IL-1beta release at 10 uM preincubated for 30 mins before LPS-challenge measured after 24 hrs post challenge by ELISA; assay type: functional, cell-based; outline: as §1
Macrophage [3] = assay: Antiinflammatory activity in human macrophages assessed as inhibition of LPS-induced TNFalpha release at 10 uM preincubated for 30 mins before LPS-challenge measured after 24 hrs post challenge by ELISA; assay type: functional, cell-based; outline: as §1
[4] = Cytotoxicity against human macrophages at 10 '4 uM after 72 hrs by MTT assay; assay type: cell-based; settings: macrophage
[5] = Cytotoxicity against human macrophages at 10 '5 uM after 72 hrs by MTT assay; assay type: cell-based; settings: macrophage
[6] = Cytotoxicity against human macrophages up to 100 uM after 72 hrs by MTT assay; assay type: cell-based; settings: macrophage
[7] = biological target: T1, Peroxisome proliferator-activated receptor gamma (Mus musculus) (UniProt P37238); assay: Induction of PPAR-gamma promoter activity in LPS-stimulated mouse CMT93 cells at 10 uM preincubated for 30 mins before LPS-challenge measured after 6 hrs post challenge by luciferase reporter gene assay; assay type: cell-based
T1 sequence (whole entry): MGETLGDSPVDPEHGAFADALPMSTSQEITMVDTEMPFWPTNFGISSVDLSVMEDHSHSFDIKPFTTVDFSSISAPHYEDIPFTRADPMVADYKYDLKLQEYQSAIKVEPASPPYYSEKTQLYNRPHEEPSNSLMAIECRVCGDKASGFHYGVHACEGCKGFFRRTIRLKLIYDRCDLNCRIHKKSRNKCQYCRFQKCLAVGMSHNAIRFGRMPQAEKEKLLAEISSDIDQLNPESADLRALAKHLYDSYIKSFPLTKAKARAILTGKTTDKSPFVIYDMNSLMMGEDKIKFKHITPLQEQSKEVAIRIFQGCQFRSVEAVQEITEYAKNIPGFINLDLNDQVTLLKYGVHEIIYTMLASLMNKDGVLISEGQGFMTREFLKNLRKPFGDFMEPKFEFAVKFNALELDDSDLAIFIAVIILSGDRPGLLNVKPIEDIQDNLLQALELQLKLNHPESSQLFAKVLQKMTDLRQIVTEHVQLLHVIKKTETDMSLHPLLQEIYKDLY
Outline: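 CMT-93 cells (1×10⁵/well) were transfected with an NF-κB or PPRE luciferase reporter plus CMV-β-Gal. At 24 h they were treated with compound for 30 min, then with 100 ng/mL LPS for 6 h. Cells were lysed in Tris/EDTA/DTT/Triton buffer and supernatant luciferase was read by luminometer. Results are fold over untreated cells.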

Macrophage [8] = assay: Increase in PPAR-gamma mRNA transcript level in human macrophages at 10 uM by quantitative PCR analysis; assay type: functional, cell-based
[9] = Antiinflammatory activity in human macrophages assessed as inhibition of LPS-induced IL8 release at 10 '-3 uM preincubated for 30 mins before LPS-challenge measured after 24 hrs post challenge by ELISA (reference value: 7.86 +/-0.17 ng/ml); assay type: functional, Macrophage; outline: as §1
[10] = Antiinflammatory activity in human macrophages assessed as inhibition of LPS-induced IL8 release at 10 '-2 uM preincubated for 30 mins before LPS-challenge measured after 24 hrs post challenge by ELISA (reference value: 7.86 +/-0.17 ng/ml); assay type: functional, Macrophage; outline: as §1
[11] = Antiinflammatory activity in human macrophages assessed as inhibition of LPS-induced IL8 release at 1 uM preincubated for 30 mins before LPS-challenge measured after 24 hrs post challenge by ELISA (reference value: 7.86 +/-0.17 ng/ml); assay type: functional, Macrophage; outline: as §1
[12] = Antiinflammatory activity in human macrophages assessed as inhibition of LPS-induced IL8 release at 5 uM preincubated for 30 mins before LPS-challenge measured after 24 hrs post challenge by ELISA (reference value: 7.86 +/-0.17 ng/ml); assay type: functional, Macrophage; outline: as §1
[13] = Antiinflammatory activity in human macrophages assessed as inhibition of LPS-induced IL8 release at 10 uM preincubated for 30 mins before LPS-challenge measured after 24 hrs post challenge by ELISA (reference value: 7.86 +/-0.17 ng/ml); assay type: functional, Macrophage; outline: as §1
[14] = Antiinflammatory activity in human macrophages assessed as inhibition of LPS-induced IL8 release at 100 uM preincubated for 30 mins before LPS-challenge measured after 24 hrs post challenge by ELISA (reference value: 7.86 +/-0.17 ng/ml); assay type: functional, Macrophage; outline: as §1
[15] = Antiinflammatory activity in human macrophages assessed as inhibition of LPS-induced TNFalpha release at 10 '-3 uM preincubated for 30 mins before LPS-challenge measured after 24 hrs post challenge by ELISA (reference value: 1682 +/-190 ng/ml); assay type: functional, Macrophage; outline: as §1
[16] = Antiinflammatory activity in human macrophages assessed as inhibition of LPS-induced TNFalpha release at 10 '-2 uM preincubated for 30 mins before LPS-challenge measured after 24 hrs post challenge by ELISA (reference value: 1682 +/-190 ng/ml); assay type: functional, Macrophage; outline: as §1
[17] = Antiinflammatory activity in human macrophages assessed as inhibition of LPS-induced TNFalpha release at 1 uM preincubated for 30 mins before LPS-challenge measured after 24 hrs post challenge by ELISA (reference value: 1682 +/-190 ng/ml); assay type: functional, Macrophage; outline: as §1
[18] = Antiinflammatory activity in human macrophages assessed as inhibition of LPS-induced TNFalpha release at 5 uM preincubated for 30 mins before LPS-challenge measured after 24 hrs post challenge by ELISA (reference value: 1682 +/-190 ng/ml); assay type: functional, Macrophage; outline: as §1
[19] = Antiinflammatory activity in human macrophages assessed as inhibition of LPS-induced TNFalpha release at 10 uM preincubated for 30 mins before LPS-challenge measured after 24 hrs post challenge by ELISA (reference value: 1682 +/-190 ng/ml); assay type: functional, Macrophage; outline: as §1
[20] = Antiinflammatory activity in human macrophages assessed as inhibition of LPS-induced TNFalpha release at 100 uM preincubated for 30 mins before LPS-challenge measured after 24 hrs post challenge by ELISA (reference value: 1682 +/-190 ng/ml); assay type: functional, Macrophage; outline: as §1
Mus musculus [21] = assay: Antiinflammatory activity in DSS-induced C57Bl/6 mouse colitis model assessed as inhibition IL-1beta level in colonic homogenate at 400 mg/kg/day administered intragastrically for 7 days; assay type: functional, organism-based
Outline: (§2)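 Male C57Bl/6J mice, 8–10 per group, dosed intragastrically daily for 7 days at 400 mg/kg/day (vehicle 100 µL). From day 2, drinking water carried 3.5% w/vol DSS. Killed 5 days after colitis induction. Full-thickness proximal colon homogenised for MPO activity and IL-1β protein.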

Mus musculus [22] = assay: Antiinflammatory activity in DSS-induced C57Bl/6 mouse colitis model assessed as inhibition MPO activity in colonic homogenate at 400 mg/kg/day administered intragastrically for 7 days; assay type: functional; outline: as §2
Macrophage [23] = assay: Increase in PPAR-gamma mRNA transcript level in human macrophages at 30 mM by quantitative PCR analysis; assay type: functional, cell-based

Compound | inhibition (Macrophage [1]) | inhibition (Macrophage [2]) | inhibition (Macrophage [3]) | Activity [4] | Activity [5] | Activity [6] | other results
O=C(O)c1ccnc(CO)c1O | inactive | inactive | inactive | Toxic | Toxic | Non-toxic | –
Cc1cc(C(=O)O)c(O)c(CO)n1 | Active | Active | – | – | – | – | –
O=C(O)c1ccncc1O | inactive | inactive | inactive | Toxic | Toxic | Non-toxic | –
CN(CCOc1ccc(CC2SC(=O)NC2=O)cc1)c1ccccn1 (centres undefined) | – | – | – | – | – | – | Activity [7]: Active; Activity (Macrophage [8]): Active
Cc1c(O)c(C(=O)O)cc[n+]1C.[Cl-] | Active | Active | Active | – | – | – | Activity [9]: 7.45 ng/mL; Activity [10]: 7.23 ng/mL; Activity [11]: 7.04 ng/mL; Activity [12]: 7.34 ng/mL; Activity [13]: 6.4 ng/mL; Activity [14]: 4.03 ng/mL; Activity [15]: 1626 ng/mL; Activity [16]: 1418 ng/mL; Activity [17]: 1368 ng/mL; Activity [18]: 1394 ng/mL; Activity [19]: 1404 ng/mL; Activity [20]: 901 ng/mL
Nc1ccc(O)c(C(=O)O)c1 | – | – | – | – | – | – | inhibition (Mus musculus [21]): inactive; inhibition (Mus musculus [22]): Active; Activity (Macrophage [23]): Active
